Data as given in ChEMBL document CHEMBL1129388, “Structure-activity modifications of the HIV-1 inhibitors (+)-calanolide A and (-)-calanolide B” (J Med Chem, 1996).

Key:
[1] = system: CEM-SS; test: Using the XTT assay for cell viability, effective concentration to protect human lymphoblastoid CEM-SS cells from the cytopathic effects of HIV-1 (RF strain) was determined; format: functional, cell-based
Procedure, shortened: (§1)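 Values reported as averages of quadruplicate determinations.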

[2] = Ratio of inhibitory concentration to that of effective concentration for protection of CEM-SS cells from cytopathic effects of HIV-1 (RF strain); format: functional
Procedure, shortened: (§2)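 In vitro therapeutic index taken as IC50 divided by EC50.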

[3] = system: CEM-SS; test: Using the XTT assay for cell viability, inhibitory concentration to protect human lymphoblastoid CEM-SS cells from the cytopathic effects of HIV-1 (RF strain) was determined; format: functional, cell-based; procedure, shortened: as §1
[4] = system: CEM-SS; test: (§3) Using the XTT assay for cell viability, effective concentration to protect human lymphoblastoid CEM-SS cells from the cytopathic effects of HIV-1 (RF strain) was determined; d - Not independently evaluated; not stable under assay conditions; rapidl y converts to active compound 2 under assay conditions.; format: functional, cell-based
[5] = system: CEM-SS; test: as §3, with “inhibitory” for “effective”, “rapid ly” for “rapidl y”; format: functional, cell-based
[6] = system: CEM-SS; test: Using the XTT assay for cell viability, effective concentration to protect human lymphoblastoid CEM-SS cells from the cytopathic effects of HIV-1 (RF strain) was determined; c - not measurabel; format: functional, cell-based; procedure, shortened: as §1
[7] = system: CEM-SS; test: Using the XTT assay for cell viability, inhibitory concentration to protect human lymphoblastoid CEM-SS cells from the cytopathic effects of HIV-1 (RF strain) was determined; c - not measurabel; format: functional, cell-based; procedure, shortened: as §1
[8] = system: CEM-SS; test: Using the XTT assay for cell viability, inhibitory concentration to protect human lymphoblastoid CEM-SS cells from the cytopathic effects of HIV-1 (RF strain) was determined; c - not measurable; format: functional, cell-based; procedure, shortened: as §1
[9] = system: CEM-SS; test: Using the XTT assay for cell viability, effective concentration to protect human lymphoblastoid CEM-SS cells from the cytopathic effects of HIV-1 (RF strain) was determined; c - not measurable; format: functional, cell-based; procedure, shortened: as §1
[10] = system: CEM-SS; test: Ratio of inhibitory concentration to that of effective concentration for protection of CEM-SS cells from cytopathic effects of HIV-1 (RF strain); not measurable; format: functional, cell-based; procedure, shortened: as §2

| SMILES | EC50 [1] | TI [2] | IC50 [3] | also measured |
| --- | --- | --- | --- | --- |
| CCCc1cc(=O)oc2c3c(c4c(c12)OC(C)(C)CC4)O[C@@H](C)[C@H](C)[C@@H]3N | 0.6 µM | 10 | 5.8 µM | – |
| CCCc1cc(=O)oc2c3c(c4c(c12)OC(C)(C)CC4)O[C@@H](C)[C@H](C)C3=O | 0.37 µM | 21 | 7.9 µM | – |
| CCCc1cc(=O)oc2c3c(c4c(c12)OC(C)(C)C=C4)O[C@@H](C)[C@H](C)C3=O | 0.4 µM | 24 | 8.5 µM | – |
| CCCc1cc(=O)oc2c3c(c4c(c12)OC(C)(C)C=C4)O[C@@H](C)[C@H](C)[C@@H]3F | – | – | – | EC50 [4]: Not independently evaluated; IC50 [5]: Not independently evaluated |
| CCCc1cc(=O)oc2c3c(c4c(c12)OC(C)(C)C=C4)O[C@@H](C)[C@H](C)[C@@H]3O [COSTATOLIDE] | 0.2 µM | 31 | 5.9 µM | – |
| CCCc1cc(=O)oc2c3c(c4c(c12)OC(C)(C)C=C4)O[C@@H](C)[C@H](C)[C@@H]3N=[N+]=[N-] | 1.6 µM | 4 | 5.9 µM | – |
| CCCc1cc(=O)oc2c3c(c4c(c12)OC(C)(C)C=C4)O[C@@H](C)[C@H](C)[C@H]3O [(-)-CALANOLIDE A] | – | – | – | EC50 [6]: Not measurable; IC50 [7]: Not measurable |
| CCCc1cc(=O)oc2c3c(c4c(c12)OC(C)(C)C=C4)O[C@H](C)[C@@H](C)C3=O | 0.15 µM | 62 | 9.3 µM | – |
| CCCc1cc(=O)oc2c3c(c4c(c12)OC(C)(C)CC4)O[C@H](C)C(C)=C3 | – | – | – | IC50 [8]: Not measurable; EC50 [9]: Not measurable |
| CCCc1cc(=O)oc2c3c(c4c(c12)OC(C)(C)CC4)O[C@H](C)[C@@H](C)[C@@H]3O | 0.2 µM | 23 | 5.2 µM | – |
| CCCc1cc(=O)oc2c3c(c4c(c12)OC(C)(C)CC4)O[C@@H](C)[C@H](C)[C@@H]3O [7,8-DIHYDROCALANOLIDE B] | 0.2 µM | 41 | 8.2 µM | – |
| CCCc1cc(=O)oc2c3c(c4c(c12)OC(C)(C)C=C4)O[C@H](C)[C@@H](C)[C@@H]3O [CALANOLIDE A] | 0.18 µM | 40 | 7.3 µM | – |
| CCCc1cc(=O)oc2c3c(c4c(c12)OC(C)(C)C=C4)O[C@@H](C)[C@H](C)[C@@H]3S | 8.4 µM | – | > 150 µM | TI [10]: Not measurable |
